Compound activity deposited in PubChem BioAssay by Johns Hopkins Ion Channel Center.
MrgX1 antag – human MrgX1 receptor antagonism, primary screen; Q96LB2; MRGX1-HEK293 calcium flux, Fluo-4, BAM8-22 antagonism; hits give low values; B-score at 10 µM; actives 1.3% (n = 310,000);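 active means calcium-response B-score plate-corrected more than 3 library SD below zero, starting fluorescence within 5 deviations, no agonist response on first addition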;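 further: peak minus trough fluorescence over baseline after final BAM8-22 challenge near maximal dose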
Target sequence (Q96LB2 whole entry, looked up): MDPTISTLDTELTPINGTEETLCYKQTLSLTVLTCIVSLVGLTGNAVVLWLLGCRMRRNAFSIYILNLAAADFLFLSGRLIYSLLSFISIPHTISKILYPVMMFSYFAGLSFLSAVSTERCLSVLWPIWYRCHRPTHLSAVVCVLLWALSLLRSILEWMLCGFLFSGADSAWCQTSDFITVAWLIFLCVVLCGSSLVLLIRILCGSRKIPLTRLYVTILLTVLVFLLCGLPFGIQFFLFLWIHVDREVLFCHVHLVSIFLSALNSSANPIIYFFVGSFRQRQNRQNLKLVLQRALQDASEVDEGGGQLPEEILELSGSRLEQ
MrgX1 ag – activates human MrgX1 receptor signaling. Q96LB2. MrgX1-HEK293 cells, Fluo-4 calcium fluorescence, agonist mode; hits give high values. B-score at 10 µM. actives 0.44% (n = 310,000). AID 588627;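 active means calcium response B-score plate-corrected fluorescence ratio at least 3 library SD, with starting fluorescence B-score inside 5 SD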
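System: HEK293 cells stably expressing human MrgX1 receptor; Dosing: test compound in the initial addition of three; Schedule: overnight plating, then 30 min 37 °C plus 30 min room-temperature dye loading; Detection: kinetic calcium dye fluorescence, Fluo-4 NW; Controls: per-plate positive and negative controls for Z′ factor.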
RGS4 pot – potentiators or activators of RGS4; HEK293 M3R/inducible RGS4, carbachol calcium flux Fluo4; hits give low values; B-score at 10 µM; actives 0.92% (n = 310,000);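 active means B-score of the integrated calcium signal more than 4 SD below the library mean, with starting fluorescence not abnormally high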;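 further: negative B-score means reduced calcium response which marks RGS4 activation or potentiation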
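Assay system: HEK293 FlpIn-TREx cells, stable M3R, doxycycline-inducible RGS4 / Probe or stimulus: carbachol, ECmax concentration / Times: overnight RGS4 induction, 30 min dye load 37 °C, 20 min compound RT / Signal: kinetic calcium fluorescence imaging with Fluo4-AM dye, 2 µM / Measure: Agonist-evoked peak-minus-minimum fluorescence over baseline, integrated ratio, B score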
RGS4 inh – inhibitors of human RGS4; P49798; HEK293 M3R/RGS4 inducible, Fluo-4 calcium flux; hits give high values; triggered by carbachol at its EC20; B-score at 10 µM; actives 0.45% (n = 310,000); AID 463165;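 active means B-score, a plate-corrected calcium signal, over three deviations above library mean, with baseline fluorescence within five deviations of library mean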;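 further: RGS4 expression induced by doxycycline in cells with stable M3 receptor; B-score is computed from the integrated fluorescence ratio over baseline after carbachol; higher B-score means a larger calcium signal and so more RGS4 inhibition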
Target sequence (P49798 whole entry, looked up): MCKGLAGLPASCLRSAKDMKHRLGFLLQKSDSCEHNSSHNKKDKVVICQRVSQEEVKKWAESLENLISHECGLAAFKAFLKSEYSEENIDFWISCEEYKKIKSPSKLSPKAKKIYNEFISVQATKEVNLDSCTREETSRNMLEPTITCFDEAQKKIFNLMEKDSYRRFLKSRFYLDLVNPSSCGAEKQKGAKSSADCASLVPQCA
MrgX1 allo act – allosterically activates human MrgX1 receptor signaling; Q96LB2; MrgX1-HEK293, Fluo-4 calcium flux, FDSS; hits give high values; B-score at 10 µM; actives 0.63% (n = 310,000);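 active means plate-corrected calcium response at least 3 library SD above typical, normal starting fluorescence, not activating the receptor alone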;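 further: compound read alongside a low EC10 to EC30 dose of BAM8-22 agonist; peak minus trough fluorescence over baseline measured at the second addition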
RGS4 inh valid – RGS4 inhibitor validation; shares compounds with RGS4 inh; HEK293 M3R/RGS4, carbachol calcium Fluo-4 fluorescence; carbachol added at its EC20; 0 = buffer wells, 100 = carbachol control; calcium response, % at 10 µM; actives 65% (n = 1,700);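 active means duplicate-averaged calcium response above the buffer-only control mean plus 5 SD of those controls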;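 further: integrated fluorescence ratio F max minus min over baseline F0; higher response in RGS4-induced cells means RGS4 inhibition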
M3R Ca ctr – counter-screen for RGS4 inhibitors: effect in non-induced cells. shares compounds with RGS4 inh. HEK293 M3R non-induced, carbachol calcium Fluo-4; submaximal (EC20) carbachol stimulus; buffer wells 0%, carbachol control wells 100%. activity (percent), % at 10 µM. actives 20% (n = 1,900). AID 493000; call rule not given here;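 further: RGS4 induction absent so cells express M3R without RGS4; higher means more calcium signal and flags a non-specific hit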
M3R basal Ca ctr – second RGS4 inhibitor counter-screen in uninduced cells lacking carbachol; HEK293 M3R/RGS4 non-induced, Fluo-4 calcium, no carbachol; normalised: buffer wells 0%, carbachol wells 100%; calcium response (agonist-mode artifact), % at 10 µM; AID 493001; actives 22% (n = 1,900); shares compounds with RGS4 inh;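 active means duplicate-averaged calcium rise in uninduced cells above buffer wells' mean plus 5 SD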
Large screens that a line does not name were inactive (follow-up assays come after a bar, where shown). This is a sample that favours compounds with a hit; in the whole collection about 3.5% have one here.

O=C(CN(C(=O)CNS(=O)(=O)c1ccc(F)cc1)c1ccccc1)NCc1ccco1	none | RGS4 inh valid inactive | M3R Ca ctr inactive | M3R basal Ca ctr inactive
CCOc1c(Br)cc(/C=C2\N=C(C)OC2=O)cc1Br	RGS4 inh 4.7 | RGS4 inh valid 66% | M3R Ca ctr 37% | M3R basal Ca ctr inactive
OCC(CO)(CO)N=Cc1cc(Br)ccc1O	RGS4 inh 5.8 | RGS4 inh valid inactive | M3R Ca ctr inactive | M3R basal Ca ctr inactive
Cc1ccc(C(=O)/C=C\C(=O)c2ccc(C)cc2)cc1	none | RGS4 inh valid inactive | M3R Ca ctr inactive | M3R basal Ca ctr inactive
Cc1cccc(N=N/C(=C\O)C(=O)c2ccc(Br)cc2)c1	RGS4 inh 5.3 | RGS4 inh valid 26% | M3R Ca ctr inactive | M3R basal Ca ctr inactive
CC1=NNC(=O)/C1=C\c1cn(-c2ccccc2)nc1-c1ccc(Cl)cc1	none
O=C(O)CN1C(=O)/C(=C\c2cccc(OCc3ccccc3)c2)SC1=S	none
O=C(O)c1cccc(CN2C(=O)S/C(=C/c3cccc([N+](=O)[O-])c3)C2=O)c1	RGS4 inh 26 | RGS4 inh valid 62% | M3R Ca ctr 73% | M3R basal Ca ctr inactive
Cc1ccc(-c2ccnc3c(Br)c(C)nn23)cc1	none | RGS4 inh valid inactive | M3R Ca ctr inactive | M3R basal Ca ctr inactive
COc1ccc(NC(=O)CSCc2cc(=O)n3cc(C)sc3n2)cc1	none
CC(NC(=O)c1cc(S(=O)(=O)N2CCCC2)cn1C)c1ccccc1 (centres undefined)	none
Cc1cc(C)cc(OC(C)C(=O)NCCCn2ccnc2)c1 (centres undefined)	none
O=C(CC1C(=O)NCCN1C(=O)Nc1ccc(F)cc1)Nc1cc(Cl)ccc1Cl (centres undefined)	none | M3R Ca ctr inactive | M3R basal Ca ctr 10.0%
Cc1sc2ncn(CC(=O)NCCCC(=O)Nc3ccc(C(C)C)cc3)c(=O)c2c1C	none
Cc1ccc(-n2[nH]c(C)c(C=Nc3ccc(S(=O)(=O)Nc4nccs4)cc3)c2=O)cc1C	none | M3R Ca ctr inactive | M3R basal Ca ctr inactive
COC(=O)c1ccc(COc2ccccc2/C=C(\C#N)C(=O)Nc2ccccc2C)cc1	none | RGS4 inh valid inactive | M3R Ca ctr inactive | M3R basal Ca ctr inactive
Nc1ncnc2c1ncn2C1OC(CO)C(O)C1N (centres undefined)	none | M3R Ca ctr inactive | M3R basal Ca ctr inactive
Cc1cc(-n2cccn2)ccc1CN1CCN(C2CCCC2)C(CCO)C1 (centres undefined)	none
CCCN1CCc2c(sc(NC(=O)C3CCN(S(=O)(=O)c4cccs4)CC3)c2C(N)=O)C1	none
CCCOc1ccc(C(=O)CCNC(Cc2c[nH]c3ccccc23)C(=O)O)cc1 (centres undefined)	RGS4 inh 6.7 | RGS4 inh valid 10% | M3R Ca ctr 46% | M3R basal Ca ctr 27%
O=Nc1c(O)n(Cc2cccc(Cl)c2)c2ccccc12	RGS4 inh 6.41 | RGS4 inh valid 16.0% | M3R Ca ctr 37.0% | M3R basal Ca ctr inactive
CCCCN(C)C(=O)C1CCCN(S(=O)(=O)c2ccc3c(c2)CC(C)N3C(=O)C2CC2)C1 (centres undefined)	none
CC(C)CC(=O)NC1(C(F)(F)F)C(=O)Nc2c1c(=O)[nH]c(=O)n2Cc1ccco1 (centres undefined)	none
Cc1ccc(SC(CC(=O)c2ccc(C)cc2)C(=O)O)cc1 (centres undefined)	RGS4 inh 4.67 | RGS4 inh valid 8.0% | M3R Ca ctr inactive | M3R basal Ca ctr inactive
COc1cccc(NC(=O)c2ccc3c(O)c(S(=O)(=O)c4ccccc4)c(=O)[nH]c3c2)c1	none
CN(c1ccccc1)S(=O)(=O)c1nnc(NC(=O)C2CCCCC2)s1	none
CCOCCCNC(=O)/C(C#N)=C/c1ccc([N+](=O)[O-])o1	RGS4 inh 8.1, MrgX1 allo act 8.4 | RGS4 inh valid 31% | M3R Ca ctr inactive | M3R basal Ca ctr inactive
O=C(CN1C(=O)S/C(=C/C=C/c2ccccc2)C1=O)Nc1ccc(C(=O)O)cc1	RGS4 inh 4.7 | RGS4 inh valid 7.0% | M3R Ca ctr inactive | M3R basal Ca ctr inactive
Cc1ccc(C(=O)NCc2ccco2)cc1[N+](=O)[O-]	none
Cc1ccc(Cl)cc1NC(=O)COC(=O)CC1CC2CCC1C2 (centres undefined)	none
CC(C)CC(=O)NC(=S)N1CCN(c2ccc([N+](=O)[O-])cc2Cl)CC1	none
CC(=O)CSc1ncnc2sc3c(c12)CCC3	none
CCOC(=O)C1=C(C)Nc2nc(=S)[nH]n2C1c1ccc(Cl)cc1 (centres undefined)	RGS4 inh 9.2 (no result: MrgX1 antag, MrgX1 ag, MrgX1 allo act) | RGS4 inh valid 14% | M3R Ca ctr 35% | M3R basal Ca ctr 18%
COC(=O)CSC1=C(C#N)C(=O)NC(c2ccccc2)S1 (centres undefined)	RGS4 inh 5.09 | RGS4 inh valid 47.0% | M3R Ca ctr inactive | M3R basal Ca ctr 9.5%
COC(=O)c1ccc(COc2ccccc2/C=C(\C#N)C(=O)Nc2c(C)cccc2C)cc1	RGS4 inh 5.6 | RGS4 inh valid 8.0% | M3R Ca ctr inactive | M3R basal Ca ctr inactive
COc1ccc(OC)c(NC(=O)c2[nH]c(C)c(C(C)=O)c2C)c1	none
Nc1c(S(=O)(=O)c2cccs2)c2nc3ccccc3nc2n1Cc1ccc2c(c1)OCO2	RGS4 inh 6.9 | RGS4 inh valid 9.5% | M3R Ca ctr inactive | M3R basal Ca ctr inactive
O=C(c1ccco1)N1CCN(C(=O)N2CCCCC2)CC1	none
CC(=N)c1c(O)c2ccccc2oc1=O	none
COc1cc2ccccc2cc1C(=O)Nc1ccc(Cl)cn1	none
Cn1c2ccccc2c2cc(/C=N/NC(=O)c3cc(O)cc(O)c3)ccc21	RGS4 pot -7.2 | RGS4 inh valid inactive | M3R Ca ctr inactive | M3R basal Ca ctr inactive
CCCCC1=CC2=C(c3ccco3)C(=O)C(C)(OC(=O)c3ccc(OC)cc3)C(=O)C2=CN1CC(C)C (centres undefined)	RGS4 inh 6.75 | RGS4 inh valid 5.0% | M3R Ca ctr inactive | M3R basal Ca ctr inactive
O=C(OCc1ccc(F)cc1)c1ccc2c(c1)-c1ccccc1C2=O	none
CCn1c(=O)c2c(n3c(=S)[nH]nc13)-c1ccccc1CC21CCCCC1	RGS4 inh 8.3 | RGS4 inh valid 46% | M3R Ca ctr 57% | M3R basal Ca ctr inactive
